Laboratory results from ChEMBL document CHEMBL4312027, “Synthesis, characterization, and biological activity of a triphenylphosphonium-containing imidazolium salt against select bladder cancer cell lines” (Eur J Med Chem, 2020).
Activity calls are given as the source filed them. No cut-off for these calls is given here.

What was measured:
RT-4 [1] = experiment: Growth inhibition of human RT4 cells at 500 uM by Celltiter-Glo luminescent cell viability assay; type: functional, cell-based; details: TDE = time-dependent effect
In short: (§1)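 Cells seeded 10000/well, 24 h, then exposed in ATCC-recommended medium to 62.5–2000 μM (two-fold steps) or vehicle for the set time (5–60 min), then normal medium. After 24 h, plates equilibrated 30 min at room temperature, CellTiter-Glo added, 2 min at room temperature, luminescence read. Survival relative to vehicle control; quadruplicate.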

RT-4 [2] = experiment: Growth inhibition of human RT4 cells at 250 uM measured after 5 to 60 mins by Celltiter-Glo luminescent cell viability assay; type: functional, cell-based; in short: as §1
RT-112 [3] = experiment: Growth inhibition of human RT112 cells at 1000 uM measured after 15 to 60 mins by Celltiter-Glo luminescent cell viability assay relative to control; type: functional; details: read-out: GI; in short: as §1
RT-112 [4] = experiment: Growth inhibition of human RT112 cells measured after 1 hr by Celltiter-Glo luminescent cell viability assay; type: functional; details: RT-112, 1 h; in short: as §1
RT-4 [5] = experiment: Growth inhibition of human RT4 cells at 1000 uM measured after 15 to 60 mins by Celltiter-Glo luminescent cell viability assay relative to control; type: functional; details: read-out: GI; in short: as §1
CCRF-CEM = experiment: Growth inhibition of human CCRF-CEM cells assessed as growth percent at 10 uM incubated for 48 hrs by sulforhodamine B assay relative to control; type: functional; details: read-out: Activity
MOLT-4 = experiment: Growth inhibition of human MOLT4 cells assessed as growth percent at 10 uM incubated for 48 hrs by sulforhodamine B assay relative to control; type: functional; details: MOLT-4, 48 h, read-out: Activity
SR = experiment: Growth inhibition of human SR cells assessed as growth percent at 10 uM incubated for 48 hrs by sulforhodamine B assay relative to control; type: functional; details: read-out: Activity
HOP-62 = experiment: Growth inhibition of human HOP62 cells assessed as growth percent at 10 uM incubated for 48 hrs by sulforhodamine B assay relative to control; type: functional; details: HOP-62, 48 h, read-out: Activity
NCI-H322M = experiment: Growth inhibition of human NCI-H322M cells assessed as growth percent at 10 uM incubated for 48 hrs by sulforhodamine B assay relative to control; type: functional; details: read-out: Activity
NCI-H522 = experiment: Growth inhibition of human NCI-H522 cells assessed as growth percent at 10 uM incubated for 48 hrs by sulforhodamine B assay relative to control; type: functional; details: NCI-H522, 48 h, read-out: Activity
SF-268 = experiment: Growth inhibition of human SF268 cells assessed as growth percent at 10 uM incubated for 48 hrs by sulforhodamine B assay relative to control; type: functional; details: SF-268, 48 h, read-out: Activity
SNB-19 = experiment: Growth inhibition of human SNB19 cells assessed as growth percent at 10 uM incubated for 48 hrs by sulforhodamine B assay relative to control; type: functional; details: SNB-19, 48 h, read-out: Activity
SNB-75 = experiment: Growth inhibition of human SNB75 cells assessed as growth percent at 10 uM incubated for 48 hrs by sulforhodamine B assay relative to control; type: functional; details: SNB-75, 48 h, read-out: Activity
UACC-257 = experiment: Growth inhibition of human UACC257 cells assessed as growth percent at 10 uM incubated for 48 hrs by sulforhodamine B assay relative to control; type: functional; details: UACC-257, 48 h, read-out: Activity
IGROV-1 = experiment: Growth inhibition of human IGROV1 cells assessed as growth percent at 10 uM incubated for 48 hrs by sulforhodamine B assay relative to control; type: functional; details: IGROV-1, 48 h, read-out: Activity
OVCAR-5 = experiment: Growth inhibition of human OVCAR5 cells assessed as growth percent at 10 uM incubated for 48 hrs by sulforhodamine B assay relative to control; type: functional; details: OVCAR-5, 48 h, read-out: Activity
OVCAR-8 = experiment: Growth inhibition of human OVCAR8 cells assessed as growth percent at 10 uM incubated for 48 hrs by sulforhodamine B assay relative to control; type: functional; details: OVCAR-8, 48 h, read-out: Activity
SK-OV-3 = experiment: Growth inhibition of human SKOV3 cells assessed as growth percent at 10 uM incubated for 48 hrs by sulforhodamine B assay relative to control; type: functional; details: SK-OV-3, 48 h, read-out: Activity
PC-3 = experiment: Growth inhibition of human PC3 cells assessed as growth percent at 10 uM incubated for 48 hrs by sulforhodamine B assay relative to control; type: functional; details: PC-3, 48 h, read-out: Activity
DU-145 = experiment: Growth inhibition of human DU145 cells assessed as growth percent at 10 uM incubated for 48 hrs by sulforhodamine B assay relative to control; type: functional; details: DU-145, 48 h, read-out: Activity
UMUC3 [6] = experiment: Anticlonogenic activity against human UM-UC-3 cells assessed as no colony formation at 250 to 500 uM incubated for 1 hr measured after culturing in normal medium for 10 days by crystal violet staining assay; type: functional, cell-based
In short: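 Cells seeded at 500/well, treated 24 h later with 250 or 500 μM drug or vehicle for 1 h. Cells were then grown in normal media for 10 days, stained with 0.5% crystal violet in 20% MeOH/water at 4 °C for 5 min, washed, dried and imaged. Run in triplicate.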

UMUC3 [7] = experiment: Cell cycle arrest in human UM-UC-3 cells assessed as increase in cell accumulation at sub-G1 phase at 250 to 500 uM incubated for 1 hr measured after culturing in normal medium for 24 hrs by propidium iodide/RNase staining based FACScan flow cytometry analysis; type: functional
In short: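 Seeded at 300,000 cells/well in triplicate per treatment; 24 h later exposed to 250 or 500 μM or vehicle for 1 h. After 24 h in normal media, media plus cells were collected, washed, fixed in cold 70% ethanol (4 °C, 30 min), treated with phosphate citric acid buffer, stained with PI/RNase and gated for sub-G1 by flow cytometry.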

RT-112 [8] = experiment: Induction of mitochondrial membrane depolarization in human RT112 cells at 200 uM measured after 1 hr by JC-1 staining based confocal microscopy; type: functional, cell-based
In short: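 RT112 cells, 200000 per glass-bottom dish, plated overnight. Exposed to 200 μM for 45 min, then JC-1 added (final 10 μg/mL) for 15 min. Confocal live imaging, excitation 485 nm, emission 530 and 590 nm, every 15 min for 6 h. Red punctate staining taken as polarized mitochondria, green as depolarized. CCCP as positive control.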

Mus musculus = experiment: Antitumor activity against anesthetized BBN-induced bladder tumor mouse model assessed as increase in cleaved caspase 3 level in hyperplasia region at 1500 uM administered via intravesical instillation treated for 1 hr administered as 2 doses at 24 hrs interval and measured at 24 hrs after final treatment by hematoxylin and eosin staining based immunohistochemical analysis; type: functional, organism-based
RT-112 [9] = experiment: Induction of apoptosis in human RT112 cells assessed as caspase 9 cleavage at 250 to 500 uM incubated for 1 hr and measured at 24 hrs after treatment by Western blot analysis; type: functional, cell-based
In short: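 RT112 seeded 300,000/well; after 24 h, 250 or 500 μM or vehicle. Cells plus floating debris harvested immediately or 24 h after treatment, lysed in RIPA with protease inhibitors. About 30 μg protein heated 10 min at 95 °C with DTT, run on SDS-PAGE. Immunoblotted for PARP and caspase 9, Ran as loading control, ECL detection.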

Q: Which “growth inhibition (GI)” value (RT-4 [1]) does the source give for `[Br-].[Br-].c1ccc([P+](CCCc2n(Cc3ccc4ccccc4c3)c3ccccc3[n+]2Cc2ccc3ccccc3c2)(c2ccccc2)c2ccccc2)cc1` here?
A: Tde

Q: What about the “growth inhibition (GI)” value (RT-4 [2]) of the same compound?
A: Active

Q: And the inhibition of growth at 1000 µM (RT-112 [3])?
A: 100%

Q: What about the GI50 (RT-112 [4]) of the same compound?
A: 200 µM

Q: And the inhibition of growth at 1000 µM (RT-4 [5])?
A: 100%

Q: And the growth at 10 µM (CCRF-CEM)?
A: 43.1%

Q: And the growth at 10 µM (MOLT-4)?
A: 57.6%

Q: And the growth at 10 µM (SR)?
A: 30.8%

Q: And the growth at 10 µM (HOP-62)?
A: 61.6%

Q: And the growth at 10 µM (NCI-H322M)?
A: 63.8%

Q: And the growth at 10 µM (NCI-H522)?
A: 60.2%

Q: And the growth at 10 µM (SF-268)?
A: 79%

Q: And the growth at 10 µM (SNB-19)?
A: 38.5%

Q: What about the growth at 10 µM (SNB-75) of the same compound?
A: 91%

Q: What about the growth at 10 µM (UACC-257) of the same compound?
A: 84%

Q: And the growth at 10 µM (IGROV-1)?
A: 20.8%

Q: What about the growth at 10 µM (OVCAR-5) of the same compound?
A: 60.1%

Q: What about the growth at 10 µM (OVCAR-8) of the same compound?
A: 70.2%

Q: And the growth at 10 µM (SK-OV-3)?
A: 84.5%

Q: What about the growth at 10 µM (PC-3) of the same compound?
A: 67.5%

Q: And the growth at 10 µM (DU-145)?
A: 82.1%

Q: And the inhibition (UMUC3 [6])?
A: Active

Q: What about the Activity (UMUC3 [7]) of the same compound?
A: Active

Q: And the Activity (RT-112 [8])?
A: inactive

Q: And the Activity (Mus musculus)?
A: Active

Q: And the Activity (RT-112 [9])?
A: inactive
